According to ChEMBL document CHEMBL4130631, “Identification of the Histidine Residue in Vitamin D Receptor That Covalently Binds to Electrophilic Ligands” (J Med Chem, 2018):
Active and inactive are the calls of the source. No cut-off for these calls is given here.

What was measured:
[1] = molecular target: T1, Vitamin D3 receptor (Rattus norvegicus) (UniProt P13053); assay: Covalent binding affinity to rat VDR LBD (116 to 423 residues, 165-211 residues) at 5 equivalents after 30 hrs by ESI-MS analysis
T1 sequence (whole entry): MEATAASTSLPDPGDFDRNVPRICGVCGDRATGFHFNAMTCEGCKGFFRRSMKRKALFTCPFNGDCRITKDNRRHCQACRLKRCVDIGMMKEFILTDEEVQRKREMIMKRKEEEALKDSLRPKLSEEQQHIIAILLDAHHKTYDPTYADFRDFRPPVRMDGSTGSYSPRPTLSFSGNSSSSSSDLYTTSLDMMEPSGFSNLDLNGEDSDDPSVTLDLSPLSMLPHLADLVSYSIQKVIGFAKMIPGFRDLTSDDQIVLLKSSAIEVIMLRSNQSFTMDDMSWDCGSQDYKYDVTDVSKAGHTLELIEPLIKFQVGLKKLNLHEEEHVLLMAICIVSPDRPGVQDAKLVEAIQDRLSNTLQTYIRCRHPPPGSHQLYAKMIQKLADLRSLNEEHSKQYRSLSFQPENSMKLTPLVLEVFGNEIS

[2] = molecular target: T2, Vitamin D3 receptor (Homo sapiens) (UniProt P11473); assay: Displacement of [3H]-1,25D3 from C-terminal GST-tagged human recombinant VDR LBD expressed in Escherichia coli BL21 (DE3) after 16 hrs by radioligand binding assay relative to 1,25D3
T2 sequence (whole entry): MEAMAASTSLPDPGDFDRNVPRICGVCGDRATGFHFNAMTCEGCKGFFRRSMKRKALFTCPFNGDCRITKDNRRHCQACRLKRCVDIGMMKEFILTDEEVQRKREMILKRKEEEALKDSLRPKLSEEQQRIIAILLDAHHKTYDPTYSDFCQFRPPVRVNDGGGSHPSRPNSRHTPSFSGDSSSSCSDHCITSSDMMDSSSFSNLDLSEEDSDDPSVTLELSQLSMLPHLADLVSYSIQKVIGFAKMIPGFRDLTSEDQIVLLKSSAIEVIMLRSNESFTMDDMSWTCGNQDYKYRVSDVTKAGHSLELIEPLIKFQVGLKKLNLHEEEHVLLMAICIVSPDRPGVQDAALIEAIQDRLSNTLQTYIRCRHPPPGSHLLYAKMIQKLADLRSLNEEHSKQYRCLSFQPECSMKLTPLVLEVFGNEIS
Outline: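 Competitive binding against [3H]-1,25D3 using human VDR-LBD expressed as C-terminal GST fusion from pGEX-VDR in E. coli BL21; IC50 derived.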

[3] = molecular target: T2, Vitamin D3 receptor (Homo sapiens); assay: Agonist activity at human full-length VDR expressed in African green monkey COS7 cells by osteopontin luciferase reporter gene assay; type: cell-based
Outline: (§1)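 Dual luciferase reporter in Cos7 or HEK293 cells cotransfected with full-length human VDR plasmid (pCMX-hVDR), reporter carrying three copies of osteopontin VDRE (SPPx3-TK-Luc) and sea pansy luciferase control (pRL-CMV). Activity normalized to 1,25D3 set as 1: 10−8 M in Cos7, 10−9 M in HEK293.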

[4] = molecular target: T3, Vitamin D3 receptor (Homo sapiens, UniProt P11473); assay: Displacement of [3H]-1,25D3 from C-terminal GST-tagged human recombinant VDR LBD expressed in Escherichia coli BL21 (DE3) after 16 hrs by radioligand binding assay
T3 sequence (P11473 whole entry): T2 sequence (whole entry)

[5] = molecular target: T2, Vitamin D3 receptor (Homo sapiens); assay: Agonist activity at human full-length VDR expressed in HEK293 cells by osteopontin luciferase reporter gene assay; type: cell-based
Outline: as §1

[6] = molecular target: T1, Vitamin D3 receptor (Rattus norvegicus); assay: Covalent binding affinity to rat VDR LBD (116 to 423 residues, 165-211 residues) assessed as time duration for complete covalent bond formation with protein at 5 equivalents by ESI-MS analysis
Outline: (§2)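 Rat VDR-LBD (residues 116−423, Δ165−211) concentrated in 50 mM ammonium acetate pH 6.5, 10 μM, incubated with 5 equiv ligand at room temperature. Samples sampled over time (up to 6 h, or 24 h), infused at 30 μL/min, analysed by positive-ion ESI-MS, m/z 100−4000. Spectra deconvoluted to unmodified versus ligand-adduct protein mass peaks.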

[7] = molecular target: T1, Vitamin D3 receptor (Rattus norvegicus); assay: Irreversible covalent binding affinity to rat VDR LBD (116 to 423 residues, 165-211 residues) at 2 equivalents after 24 hrs followed by compound wash out and subsequent addition of 10 equivalents of 1,25D3 and measured after 24 hrs by ESI-MS analysis
Outline: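 Rat VDR-LBD (Δ165−211) incubated with ligand for 24 h; covalent adduct confirmed by ESI-MS, then buffer exchanged to ligand-free buffer and 10 equiv 1,25D3 added. Positive-ion ESI-MS read for retained modified versus exchanged protein peaks.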

[8] = molecular target: T1, Vitamin D3 receptor (Rattus norvegicus); assay: Covalent binding affinity to rat VDR LBD (116 to 423 residues, 165-211 residues) at 2 equivalents after 24 hrs by ESI-MS analysis
[9] = molecular target: T1, Vitamin D3 receptor (Rattus norvegicus); assay: Covalent binding affinity to rat VDR LBD (116 to 423 residues, 165-211 residues) assessed as covalently modified protein level at 5 equivalents by ESI-MS analysis; details: TDE = time-dependent effect
Outline: as §2

[10] = molecular target: T1, Vitamin D3 receptor (Rattus norvegicus); assay: Covalent binding affinity to rat VDR LBD (116 to 423 residues, 165-211 residues) at 5 equivalents by ESI-MS analysis
Outline: as §2

Activity [1] | Ratio IC50 [2] | Activity [3] | IC50 [4] | Activity [5] | TIME [6] | Activity [7] | Activity [8] | Activity [9] | Activity [10] | SMILES
Active | 0.022 | Active | 2.3 nM | Active | – | – | – | – | – | C=C1[C@H](O)CC(=C/C=C2\CCC[C@]3(C)[C@@H]([C@H](C)C(=O)/C=C/C=C/C)CC[C@@H]23)C[C@H]1O
– | 0.055 | Active | 1.1 nM | Active | 1.5 h | Active | Active | Tde | Active | C=CC(=O)CC[C@@H](C)[C@H]1CC[C@H]2/C(=C/C=C3C[C@@H](O)C(=C)[C@H](O)C3)CCC[C@]12C
– | 0.034 | Active | 1.8 nM | Active | 3 h | Active | Active | Tde | Active | C=C1[C@H](O)CC(=C/C=C2\CCC[C@]3(C)[C@@H]([C@H](C)CCC(=O)/C=C/C)CC[C@@H]23)C[C@H]1O
